{"source": "ChEMBL document CHEMBL1649139", "about": "“A novel gene, erm(41), confers inducible macrolide resistance to clinical isolates of Mycobacterium abscessus but is absent from Mycobacterium chelonae” (2009)", "format_in_all_cases": "functional", "key": {"[1]": {"system": "Mycobacteroides abscessus", "experiment": "Antimicrobial activity against Mycobacterium abscessus isolate MC879-2 at day 5 preincubated with 0.1 ug/ml for 3 days by broth microdilution method"}, "[2]": {"system": "Mycobacteroides abscessus", "experiment": "Antimicrobial activity against Mycobacterium abscessus isolate MC1448 at day 5 preincubated with 0.1 ug/ml for 3 days by broth microdilution method", "summary_of_the_method": "(§1)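 Clarithromycin MIC by broth microdilution following CLSI guidelines. Before testing, organisms were preincubated for 3 days in medium alone or in clarithromycin or erythromycin (0.01–1 μg/ml), long enough for at least two generations judged by turbidity increase. MICs were read on day 3 and again on extended incubation out to day 14.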"}, "[3]": {"system": "Mycobacteroides abscessus", "experiment": "Antimicrobial activity against Mycobacterium abscessus isolate MC879-2 at day 7 preincubated with 0.1 ug/ml for 3 days by broth microdilution method"}, "[4]": {"system": "Mycobacteroides abscessus", "experiment": "Antimicrobial activity against Mycobacterium abscessus isolate MC958 on day 4 by broth microdilution method", "conditions": "isolate MC958, 96 h"}, "[5]": {"system": "Mycobacteroides abscessus", "experiment": "Antimicrobial activity against Mycobacterium abscessus isolate MC879 on day 10 by broth microdilution method", "conditions": "isolate MC879, 240 h"}, "[6]": {"system": "Mycolicibacterium smegmatis", "experiment": "Antimicrobial activity against Mycobacterium smegmatis transformed with erm allele Mycobacterium abscessus isolate MC879 by broth microdilution method"}, "[7]": {"system": "Mycolicibacterium smegmatis", "experiment": "Antimicrobial activity against Mycobacterium smegmatis transformed with erm allele Mycobacterium abscessus isolate MC719 by broth microdilution method"}, "[8]": {"system": "Mycolicibacterium smegmatis", "experiment": "Antimicrobial activity against Mycobacterium smegmatis transformed with erm allele Mycobacterium abscessus isolate MC1082 preincubated with 2 ug/ml erythromycin for 20 to 24 hrs by broth microdilution method"}, "[9]": {"system": "Mycobacteroides abscessus", "experiment": "Antimicrobial activity against Mycobacterium abscessus isolate MC719 at day 3 by broth microdilution method", "conditions": "isolate MC719, 72 h", "summary_of_the_method": "as §1"}, "[10]": {"system": "Mycobacteroides abscessus", "experiment": "Antimicrobial activity against Mycobacterium abscessus isolate MC724 at day 3 by broth microdilution method", "conditions": "isolate MC724, 72 h", "summary_of_the_method": "(§2)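 Clarithromycin MIC by broth microdilution following CLSI guidelines. Organisms were preincubated […], for 3 days before the assay. This allowed at least two generations, judged by the rise in turbidity. The MIC was read at the stated day, with incubation extended from day 3 to as long as 14 days.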"}, "[11]": {"system": "Mycobacteroides abscessus", "experiment": "Antimicrobial activity against Mycobacterium abscessus isolate MC719 at day 5 by broth microdilution method", "conditions": "isolate MC719, 120 h", "summary_of_the_method": "as §1"}, "[12]": {"system": "Mycobacteroides abscessus", "experiment": "Antimicrobial activity against Mycobacterium abscessus isolate MC723 at day 5 by broth microdilution method", "conditions": "isolate MC723, 120 h", "summary_of_the_method": "as §1"}, "[13]": {"system": "Mycobacteroides abscessus", "experiment": "Antimicrobial activity against Mycobacterium abscessus isolate MC958 at day 9 by broth microdilution method", "conditions": "isolate MC958, 216 h"}, "[14]": {"system": "Mycobacteroides abscessus", "experiment": "Antimicrobial activity against Mycobacterium abscessus isolate MC720 at day 9 by broth microdilution method", "conditions": "isolate MC720, 216 h", "summary_of_the_method": "as §1"}, "[15]": {"system": "Mycobacteroides abscessus", "experiment": "Antimicrobial activity against Mycobacterium abscessus isolate MC879 at day 14 by broth microdilution method", "conditions": "isolate MC879, 336 h", "summary_of_the_method": "as §2"}, "[16]": {"system": "Mycobacteroides abscessus", "experiment": "Antimicrobial activity against Mycobacterium abscessus isolate MC720 at day 14 by broth microdilution method", "conditions": "isolate MC720, 336 h", "summary_of_the_method": "as §1"}, "[17]": {"system": "Mycobacteroides abscessus", "experiment": "Antimicrobial activity against Mycobacterium abscessus isolate MC958 at day 3 preincubated with 0.1 ug/ml erythromycin for 3 days by broth microdilution method", "summary_of_the_method": "(§3)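 To test inducible resistance, cultures were preincubated for 3 days in clarithromycin or erythromycin, within 0.01–1 μg/ml. The period was set so cultures passed at least two generations, judged by turbidity increase. Clarithromycin MIC was then determined by CLSI-conforming broth microdilution and read on the stated day, from day 3 up to 14.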"}, "[18]": {"system": "Mycobacteroides abscessus", "experiment": "Antimicrobial activity against Mycobacterium abscessus isolate MC1028 at day 3 by broth microdilution method", "conditions": "isolate MC1028, 72 h", "summary_of_the_method": "(§4)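 Clarithromycin MIC by CLSI-conforming broth microdilution. Before testing, cultures were preincubated for 3 days, either in medium alone or in clarithromycin or erythromycin (tested range 0.01–1 μg/ml). Preincubation ran for at least two generations, judged by turbidity increase. Plates were read on day 3 and on extended incubation at days 5 to 14.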"}, "[19]": {"system": "Mycobacteroides abscessus", "experiment": "Antimicrobial activity against Mycobacterium abscessus isolate MC1082 at day 14 by broth microdilution method", "conditions": "isolate MC1082, 336 h", "summary_of_the_method": "as §4"}, "[20]": {"system": "Mycobacteroides abscessus", "experiment": "Antimicrobial activity against Mycobacterium abscessus isolate MC1028 at day 3 preincubated with 0.1 ug/ml erythromycin for 3 days by broth microdilution method", "summary_of_the_method": "as §4"}, "[21]": {"system": "Mycobacteroides abscessus", "experiment": "Antimicrobial activity against Mycobacterium abscessus isolate MC1082 at day 3 preincubated with 0.1 ug/ml erythromycin for 3 days by broth microdilution method", "summary_of_the_method": "as §4"}, "[22]": {"system": "Mycobacteroides abscessus", "experiment": "Antimicrobial activity against Mycobacterium abscessus isolate MAB30 at day 5 preincubated with 0.1 ug/ml erythromycin for 3 days by broth microdilution method", "summary_of_the_method": "as §4"}, "[23]": {"system": "Mycobacteroides abscessus", "experiment": "Antimicrobial activity against Mycobacterium abscessus isolate MC1082 at day 7 preincubated with 0.1 ug/ml erythromycin for 3 days by broth microdilution method", "summary_of_the_method": "as §4"}, "[24]": {"system": "Mycobacteroides abscessus", "experiment": "Antimicrobial activity against Mycobacterium abscessus isolate MC724 at day 5 preincubated with 0.1 ug/ml erythromycin for 3 days by broth microdilution method", "summary_of_the_method": "(§5)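 Clinical M. abscessus isolates were preincubated for 3 days, either in medium alone or in clarithromycin or erythromycin at 0.01 to 1 μg/ml, allowing at least two generations of growth judged by turbidity. The clarithromycin MIC was then determined by CLSI-conforming broth microdilution, with plates read on day 3 and on extended incubation (days 5 to 14).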"}, "[25]": {"system": "Mycobacteroides abscessus", "experiment": "Antimicrobial activity against Mycobacterium abscessus isolate MC724 at day 7 preincubated with 0.1 ug/ml erythromycin for 3 days by broth microdilution method", "summary_of_the_method": "as §3"}, "[26]": {"system": "Mycobacteroides abscessus", "experiment": "Antimicrobial activity against Mycobacterium abscessus isolate MC723 at day 9 preincubated with 0.1 ug/ml erythromycin for 3 days by broth microdilution method", "summary_of_the_method": "as §1"}, "[27]": {"system": "Mycobacteroides abscessus", "experiment": "Antimicrobial activity against Mycobacterium abscessus isolate MAB30 at day 3 preincubated with 0.1 ug/ml for 3 days by broth microdilution method", "summary_of_the_method": "as §4"}, "[28]": {"system": "Mycobacteroides abscessus", "experiment": "Antimicrobial activity against Mycobacterium abscessus isolate MC1082 at day 5 preincubated with 0.1 ug/ml for 3 days by broth microdilution method", "summary_of_the_method": "as §4"}, "[29]": {"system": "Mycobacteroides abscessus", "experiment": "Antimicrobial activity against Mycobacterium abscessus isolate MC1082 at day 7 preincubated with 0.1 ug/ml for 3 days by broth microdilution method", "summary_of_the_method": "as §4"}, "[30]": {"system": "Mycobacteroides abscessus", "experiment": "Antimicrobial activity against Mycobacterium abscessus isolate MC879-2 at day 3 preincubated with 0.1 ug/ml erythromycin for 3 days by broth microdilution method"}, "[31]": {"system": "Mycobacteroides abscessus", "experiment": "Antimicrobial activity against Mycobacterium abscessus isolate MC879 at day 14 preincubated with 0.1 ug/ml erythromycin for 3 days by broth microdilution method", "summary_of_the_method": "as §3"}, "[32]": {"system": "Mycobacteroides abscessus", "experiment": "Antimicrobial activity against Mycobacterium abscessus isolate MC719 at day 14 preincubated with 0.1 ug/ml erythromycin for 3 days by broth microdilution method", "summary_of_the_method": "as §1"}, "[33]": {"system": "Mycobacteroides abscessus", "experiment": "Antimicrobial activity against Mycobacterium abscessus isolate MC720 at day 14 preincubated with 0.1 ug/ml erythromycin for 3 days by broth microdilution method", "summary_of_the_method": "as §1"}, "[34]": {"system": "Mycobacteroides abscessus", "experiment": "Antimicrobial activity against Mycobacterium abscessus isolate MC724 at day 5 preincubated with 0.1 ug/ml for 3 days by broth microdilution method", "summary_of_the_method": "as §5"}, "[35]": {"system": "Mycobacteroides abscessus", "experiment": "Antimicrobial activity against Mycobacterium abscessus isolate MC723 at day 14 preincubated with 0.1 ug/ml for 3 days by broth microdilution method", "summary_of_the_method": "as §1"}, "[36]": {"system": "Mycobacteroides abscessus", "experiment": "Antimicrobial activity against Mycobacterium abscessus isolate MC724 at day 14 preincubated with 0.1 ug/ml for 3 days by broth microdilution method", "summary_of_the_method": "as §1"}}}
{"smiles": "CC[C@H]1OC(=O)[C@H](C)[C@@H](O[C@H]2C[C@@](C)(OC)[C@@H](O)[C@H](C)O2)[C@H](C)[C@@H](O[C@@H]2O[C@H](C)C[C@H](N(C)C)[C@H]2O)[C@](C)(OC)C[C@@H](C)C(=O)[C@H](C)[C@@H](O)[C@]1(C)O", "note": "[CLARITHROMYCIN]", "values": [{"measurement": "MIC", "setting": "[1]", "value": "> 32", "unit": "µg/mL"}, {"measurement": "MIC", "setting": "[2]", "value": "> 32", "unit": "µg/mL"}, {"measurement": "MIC", "setting": "[3]", "value": "> 32", "unit": "µg/mL"}, {"measurement": "MIC", "setting": "[4]", "value": "≤ 2", "unit": "µg/mL"}, {"measurement": "MIC", "setting": "[5]", "value": 32, "unit": "µg/mL"}, {"measurement": "MIC", "setting": "[6]", "value": 2, "unit": "µg/mL"}, {"measurement": "MIC", "setting": "[7]", "value": 2, "unit": "µg/mL"}, {"measurement": "MIC", "setting": "[8]", "value": "≤ 0.5", "unit": "µg/mL"}, {"measurement": "MIC", "setting": "[9]", "value": "≤ 0.5", "unit": "µg/mL"}, {"measurement": "MIC", "setting": "[10]", "value": "≤ 0.5", "unit": "µg/mL"}, {"measurement": "MIC", "setting": "[11]", "value": 1, "unit": "µg/mL"}, {"measurement": "MIC", "setting": "[12]", "value": 1, "unit": "µg/mL"}, {"measurement": "MIC", "setting": "[13]", "value": "> 32", "unit": "µg/mL"}, {"measurement": "MIC", "setting": "[14]", "value": "> 32", "unit": "µg/mL"}, {"measurement": "MIC", "setting": "[15]", "value": "> 32", "unit": "µg/mL"}, {"measurement": "MIC", "setting": "[16]", "value": "> 32", "unit": "µg/mL"}, {"measurement": "MIC", "setting": "[17]", "value": "≤ 0.5", "unit": "µg/mL"}, {"measurement": "MIC", "setting": "[18]", "value": "≤ 0.5", "unit": "µg/mL"}, {"measurement": "MIC", "setting": "[19]", "value": "≤ 0.5", "unit": "µg/mL"}, {"measurement": "MIC", "setting": "[20]", "value": "≤ 0.5", "unit": "µg/mL"}, {"measurement": "MIC", "setting": "[21]", "value": "≤ 0.5", "unit": "µg/mL"}, {"measurement": "MIC", "setting": "[22]", "value": "≤ 0.5", "unit": "µg/mL"}, {"measurement": "MIC", "setting": "[23]", "value": "≤ 0.5", "unit": "µg/mL"}, {"measurement": "MIC", "setting": "[24]", "value": 4, "unit": "µg/mL"}, {"measurement": "MIC", "setting": "[25]", "value": "> 32", "unit": "µg/mL"}, {"measurement": "MIC", "setting": "[26]", "value": "> 32", "unit": "µg/mL"}, {"measurement": "MIC", "setting": "[27]", "value": "≤ 0.5", "unit": "µg/mL"}, {"measurement": "MIC", "setting": "[28]", "value": "≤ 0.5", "unit": "µg/mL"}, {"measurement": "MIC", "setting": "[29]", "value": "≤ 0.5", "unit": "µg/mL"}, {"measurement": "MIC", "setting": "[30]", "value": "> 32", "unit": "µg/mL"}, {"measurement": "MIC", "setting": "[31]", "value": "> 32", "unit": "µg/mL"}, {"measurement": "MIC", "setting": "[32]", "value": "> 32", "unit": "µg/mL"}, {"measurement": "MIC", "setting": "[33]", "value": "> 32", "unit": "µg/mL"}, {"measurement": "MIC", "setting": "[34]", "value": 4, "unit": "µg/mL"}, {"measurement": "MIC", "setting": "[35]", "value": "> 32", "unit": "µg/mL"}, {"measurement": "MIC", "setting": "[36]", "value": "> 32", "unit": "µg/mL"}]}
